Legend:
[1] = tested on: Mus musculus; experiment: Toxicity in male CDF1 mouse allografted with mouse P388 cells assessed as animal survival at 25 mg/kg, ip administered daily for 9 days as Klucel suspension starting 24 hrs after tumor inoculation; assay type: organism-based; design: dose 25 mg/kg, route intraperitoneal; details: in vivo
In short: (§1)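 P-388 leukemia ascitic fluid inoculated ip. Compound given ip as a suspension in Klucel (hydroxypropylcellulose), once daily for nine doses beginning 24 h post-inoculation. Acute toxicity assessed as toxicity-day survivors per group. Survival was followed up to 30 days, with 30-day survival counted as "cure". Follows NCI screening protocols.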

[2] = Cytotoxicity against human 9KB cells treated as ethanol solution; assay type: functional; details: read-out: ED50 (the source's name)
In short: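 Compound applied as an ethanol solution; activity read out as ED50 under the general screening protocol.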

[3] = tested on: P388; experiment: Antitumor activity against mouse P388 cells allografted in male CDF1 mouse assessed as change in body weight at 50 mg/kg, ip administered daily for 9 days as Klucel suspension starting 24 hrs after tumor inoculation; assay type: functional; details: route intraperitoneal
In short: (§2)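 Ascitic fluid carrying P388 cells was inoculated ip. Compound was given ip in nine daily doses, starting 24 h after inoculation, in Klucel (hydroxypropylcellulose) suspension or in saline with Tween-80. Body-weight difference (treated minus control) was recorded on day 5. Survival was scored as %T/C of median survival time, and 30-day survival counted as cure.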

[4] = tested on: P388; experiment: Antitumor activity against mouse P388 cells allografted in male CDF1 mouse assessed as change in body weight at 25 mg/kg, ip administered daily for 9 days as Klucel suspension starting 24 hrs after tumor inoculation; assay type: functional; details: route intraperitoneal; in short: as §2
[5] = tested on: Mus musculus; experiment: Toxicity in male CDF1 mouse allografted with mouse P388 cells assessed as animal survival at 12.5 mg/kg, ip administered daily for 9 days as Klucel suspension starting 24 hrs after tumor inoculation; assay type: organism-based; design: dose 12.5 mg/kg, route intraperitoneal; details: in vivo; in short: as §1
[6] = tested on: L1210; experiment: Antileukemic activity against mouse L1210 cells allografted in male CDF1 mouse assessed as host mean survival time at 100 mg/kg, ip administered daily for 9 days as Klucel suspension starting 24 hrs after tumor inoculation relative to control; assay type: functional; details: route intraperitoneal
In short: (§3)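 L1210 leukemia given as an ascitic fluid cell inoculum, ip, to mice of the strain and sex in each line. Test material was given ip for nine daily doses starting 24 h after inoculation, in a Klucel (hydroxypropylcellulose) suspension. Read-out is mean survival time as %T/C versus controls, with >125 taken as significant.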

[7] = tested on: L1210; experiment: Antileukemic activity against mouse L1210 cells allografted in female BDF1 mouse assessed as change in body weight at 25 mg/kg, ip administered daily for 9 days as Klucel suspension starting 24 hrs after tumor inoculation; assay type: functional; details: route intraperitoneal
In short: (§4)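 Ascitic fluid carrying L1210 cells was inoculated ip. Compound was given ip as a Klucel (hydroxypropylcellulose) suspension in nine daily doses, starting 24 h after inoculation. Body-weight difference (treated minus control) was recorded on day 5. Survival was scored as %T/C of mean survival time.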

[8] = tested on: P388; experiment: Antitumor activity against mouse P388 cells allografted in male CDF1 mouse assessed as disease cures by measuring 30-days host survival at 12.5 mg/kg, ip administered daily for 9 days as Klucel suspension starting 24 hrs after tumor inoculation relative to control; assay type: functional; details: route intraperitoneal
In short: (§5)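 P388 leukemia given as an ascitic fluid cell inoculum, ip, to mice of the strain and sex in each line. Nine daily ip doses were given in a Klucel (hydroxypropylcellulose) suspension, starting 24 h after inoculation. Read-out is median survival time as %T/C, with >125 taken as significant; a "cure" means 30-day survival.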

[9] = tested on: Mus musculus; experiment: Toxicity in female BDF1 mouse allografted with mouse L1210 cells assessed as animal survival at 50 mg/kg, ip administered daily for 9 days as Klucel suspension starting 24 hrs after tumor inoculation measured on fifth day; assay type: organism-based; design: dose 50 mg/kg, route intraperitoneal; details: in vivo
In short: (§6)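 L1210 leukemia passaged as ascitic fluid and inoculated ip. Test agent given ip as a Klucel (hydroxypropylcellulose) suspension, nine daily doses starting 24 h after tumor inoculation. Acute toxicity read as toxicity-day survivors per group (out of 6), recorded on day 5. Animal weight difference T − C was also recorded. Follows NCI screening protocols.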

[10] = tested on: Mus musculus; experiment: Toxicity in female BDF1 mouse allografted with mouse L1210 cells assessed as animal survival at 25 mg/kg, ip administered daily for 9 days as Klucel suspension starting 24 hrs after tumor inoculation measured on fifth day; assay type: organism-based; design: dose 25 mg/kg, route intraperitoneal; details: in vivo; in short: as §6
[11] = tested on: L1210; experiment: Antileukemic activity against mouse L1210 cells allografted in female BDF1 mouse assessed as host mean survival time at 25 mg/kg, ip administered daily for 9 days as Klucel suspension starting 24 hrs after tumor inoculation relative to control; assay type: functional; details: route intraperitoneal; in short: as §3
[12] = tested on: L1210; experiment: Antileukemic activity against mouse L1210 cells allografted in female BDF1 mouse assessed as host mean survival time at 50 mg/kg, ip administered daily for 9 days as Klucel suspension starting 24 hrs after tumor inoculation relative to control; assay type: functional; details: route intraperitoneal; in short: as §3
[13] = tested on: P388; experiment: Antitumor activity against mouse P388 cells allografted in male CDF1 mouse assessed as disease cures by measuring 30-days host survival at 100 mg/kg, ip administered daily for 9 days as Klucel suspension starting 24 hrs after tumor inoculation relative to control; assay type: functional; details: route intraperitoneal; in short: as §5
[14] = tested on: P388; experiment: Antitumor activity against mouse P388 cells allografted in male CDF1 mouse assessed as disease cures by measuring 30-days host survival at 50 mg/kg, ip administered daily for 9 days as Klucel suspension starting 24 hrs after tumor inoculation relative to control; assay type: functional; details: route intraperitoneal; in short: as §5
[15] = tested on: Mus musculus; experiment: Toxicity in female BDF1 mouse allografted with mouse L1210 cells assessed as animal survival at 12.5 mg/kg, ip administered daily for 9 days as Klucel suspension starting 24 hrs after tumor inoculation measured on fifth day; assay type: organism-based; design: dose 12.5 mg/kg, route intraperitoneal; details: in vivo
In short: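 Female BDF1 mice bearing ip ascitic L1210 inoculum got nine daily ip doses in a Klucel suspension, starting 24 h after tumor inoculation. Toxicity was scored as toxicity-day survivors out of the group, recorded on the fifth day. Animal weight difference (T − C) was also tabulated.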

[16] = tested on: L1210; experiment: Antileukemic activity against mouse L1210 cells allografted in female BDF1 mouse assessed as change in body weight at 50 mg/kg, ip administered daily for 9 days as Klucel suspension starting 24 hrs after tumor inoculation; assay type: functional; details: route intraperitoneal; in short: as §4
[17] = tested on: Mus musculus; experiment: Toxicity in male CDF1 mouse allografted with mouse L1210 cells assessed as animal survival at 100 mg/kg, ip administered daily for 9 days as Klucel suspension starting 24 hrs after tumor inoculation measured on fifth day; assay type: organism-based; design: dose 100 mg/kg, route intraperitoneal; details: in vivo; in short: as §6
[18] = tested on: P388; experiment: Antitumor activity against mouse P388 cells allografted in male CDF1 mouse assessed as change in body weight at 12.5 mg/kg, ip administered daily for 9 days as Klucel suspension starting 24 hrs after tumor inoculation; assay type: functional; details: route intraperitoneal; in short: as §2
[19] = tested on: P388; experiment: Antitumor activity against mouse P388 cells allografted in male CDF1 mouse assessed as change in body weight at 100 mg/kg, ip administered daily for 9 days as Klucel suspension starting 24 hrs after tumor inoculation; assay type: functional; details: route intraperitoneal; in short: as §2
[20] = tested on: L1210; experiment: Antileukemic activity against mouse L1210 cells allografted in female BDF1 mouse assessed as change in body weight at 12.5 mg/kg, ip administered daily for 9 days as Klucel suspension starting 24 hrs after tumor inoculation; assay type: functional; details: route intraperitoneal; in short: as §4
[21] = tested on: L1210; experiment: Antileukemic activity against mouse L1210 cells allografted in female BDF1 mouse assessed as host mean survival time at 12.5 mg/kg, ip administered daily for 9 days as Klucel suspension starting 24 hrs after tumor inoculation relative to control; assay type: functional; details: route intraperitoneal; in short: as §3
[22] = tested on: Mus musculus; experiment: Toxicity in male CDF1 mouse allografted with mouse L1210 cells assessed as animal survival at 200 mg/kg, ip administered daily for 9 days as Klucel suspension starting 24 hrs after tumor inoculation measured on fifth day; assay type: organism-based; design: dose 200 mg/kg, route intraperitoneal; details: in vivo; in short: as §6
[23] = tested on: L1210; experiment: Antileukemic activity against mouse L1210 cells allografted in male CDF1 mouse assessed as change in body weight at 200 mg/kg, ip administered daily for 9 days as Klucel suspension starting 24 hrs after tumor inoculation; assay type: functional; details: route intraperitoneal; in short: as §4
[24] = tested on: L1210; experiment: Antileukemic activity against mouse L1210 cells allografted in male CDF1 mouse assessed as host mean survival time at 200 mg/kg, ip administered daily for 9 days as Klucel suspension starting 24 hrs after tumor inoculation relative to control; assay type: functional; details: route intraperitoneal; in short: as §3
[25] = tested on: Mus musculus; experiment: Toxicity in male CDF1 mouse allografted with mouse P388 cells assessed as animal survival at 50 mg/kg, ip administered daily for 9 days as Klucel suspension starting 24 hrs after tumor inoculation; assay type: organism-based; design: dose 50 mg/kg, route intraperitoneal; details: in vivo; in short: as §1
[26] = tested on: P388; experiment: Antitumor activity against mouse P388 cells allografted in male CDF1 mouse assessed as disease cures by measuring 30-days host survival at 25 mg/kg, ip administered daily for 9 days as Klucel suspension starting 24 hrs after tumor inoculation relative to control; assay type: functional; details: route intraperitoneal; in short: as §5
[27] = tested on: L1210; experiment: Antileukemic activity against mouse L1210 cells allografted in male CDF1 mouse assessed as change in body weight at 100 mg/kg, ip administered daily for 9 days as Klucel suspension starting 24 hrs after tumor inoculation; assay type: functional; details: route intraperitoneal; in short: as §4

## CNC(=O)OCc1c(COC(=O)NC)c(-c2ccc(Cl)c(Cl)c2)n2c1CCC2
[1]
  Activity: Non-toxic
[2]
  EC50: > 2.7 µg/mL
[3]
  Activity: -2.5 g
[4]
  Activity: -0.4 g
[5]
  Activity: Non-toxic
[6]
  T/C: 74%
[7]
  Activity: -1.3 g
[8]
  T/C: 153%
[9]
  Activity: Non-toxic
[10]
  Activity: Non-toxic
[11]
  T/C: 109%
[12]
  T/C: 124%
[13]
  T/C: 188%
[14]
  T/C: 155%
[15]
  Activity: Non-toxic
[16]
  Activity: -3 g
[17]
  Activity: Non-toxic
[18]
  Activity: 1.6 g
[19]
  Activity: -1.9 g
[20]
  Activity: -1.5 g
[21]
  T/C: 106%
[22]
  Activity: Non-toxic
[23]
  Activity: -4.8 g
[24]
  T/C: 63%
[25]
  Activity: Non-toxic
[26]
  T/C: 160%
[27]
  Activity: -4.3 g

From ChEMBL document CHEMBL3244396, “Synthesis and antileukemic activity of 5-substituted 2,3-dihydro-6,7-bis(hydroxymethyl)-1H-pyrrolizine diesters” (J Med Chem, 1977)
